Consider 20 molecules from ChEMBL document CHEMBL1142567, “Inhibition of leukotriene biosynthesis by stilbenoids from Stemona species” (J Nat Prod, 2005).

Activity calls are given as the source filed them. No cut-off for these calls is given here.

Format in all cases: functional
Experiment [1] can be described thus: Ex vivo inhibition of leukotriene formation in calcium ionophore activated human neutrophilic granulocyte by ELISA. The method, boiled down:
(§1)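 Human neutrophil granulocytes carrying 5-LOX activity, isolated by sedimentation rate and lysis tolerance. Cells activated with calcium ionophore, then incubated with test sample and arachidonic acid. Reaction stopped with formic acid and centrifuged. Supernatant diluted 50-fold; LTB4 measured by competitive EIA (18 h, 4 °C; Ellman's development; 412 nm). Samples tested at 50, 25, 10, 5 and 1 µM in duplicate. Inhibition given as percent of control; IC50 by probit-log analysis. Trypan blue viability check.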
(In general: ELISA stands for enzyme-linked immunosorbent assay.)

The nature of experiment [2]: (§2) Ex vivo inhibition of leukotriene formation in calcium ionophore activated human neutrophilic granulocyte at 50 uM by ELISA. The method, boiled down:
as §1

The species entered for a further experiment is Homo sapiens. Described as §2. The method, boiled down: as §1
Experiment [3] in a line: Ex vivo inhibition of leukotriene formation in calcium ionophore activated human neutrophilic granulocyte at 25 uM by ELISA. In outline: as §1

Regarding `COc1ccccc1CCc1cc(O)cc(O)c1` [STILBOSTEMIN A], in experiment [1], the IC50 is above 50 µM. Moreover, the inhibition at 50 µM in experiment [2] is below 10%. Regarding `CC[C@@H]1[C@H]2CCCCN3[C@H]2[C@@H](C[C@H]3[C@@H]2C[C@H](C)C(=O)O2)[C@H]2[C@@H]1OC(=O)[C@H]2C` [NEOTUBEROSTEMONINE], the IC50 in experiment [1] is above 50 µM. Besides, in the experiment filed under Homo sapiens, the result was inactive. On to `Cc1c(O)cc(-c2cc3ccccc3o2)cc1O` [STEMOFURAN C], for which the IC50 in experiment [1] is above 50 µM. Moreover, the inhibition at 50 µM in experiment [2] was determined as 10%.

For the molecule `COc1c(O)ccc2c1CCc1c(C)c(O)c(C)c(OC)c1-2` [STEMANTHRENE C], the inhibition at 25 µM in experiment [3] came out at 100%. As to `Cc1c(O)cc(CCc2ccccc2)cc1O` [STILBOSTEMIN B], the IC50 in experiment [1] was above 50 µM. The inhibition at 50 µM in experiment [2] was 10%. Take `COc1cc(O)cc(-c2cc3c(O)cccc3o2)c1` [STEMOFURAN B]: the IC50 in experiment [1] amounted to 23.3 µM. In the case of `Oc1cc(O)cc(CCc2ccccc2)c1` [DIHYDROPINOSYLVIN], in experiment [1], the IC50 was above 50 µM. In addition, the inhibition at 50 µM in experiment [2] is 10%. The matching figures for `Oc1ccc(/C=C/c2cc(O)cc(O)c2)cc1` [RESVERATROL]: above 50 µM and below 10%. Regarding `COc1cc(O)c(C)c(-c2cc3c(O)cccc3o2)c1` [STEMOFURAN D], the IC50 in experiment [1] came to 30.3 µM.

On to `CC(c1cc2ccccc2s1)N(O)C(N)=O` (centres undefined) [ZILEUTON], for which the IC50 in experiment [1] was found to be 10.4 µM. On the same count and under the same terms, to `COc1cc(O)c(C)c2c1-c1ccc(O)c(OC)c1CC2` [STEMANTHRENE D] belongs 4.8 µM; to `COc1cc(-c2cc3c(O)cccc3o2)c(C)c(OC)c1C` [STEMOFURAN J], 26.3 µM.

With `COc1cc2c(c(O)c1C)-c1ccc(O)c(OC)c1CC2` [STEMANTHRENE B], in experiment [3], the inhibition at 25 µM is 100%.

For the molecule `CC[C@@H]1[C@H]2CCCCN3[C@H]2[C@H](C[C@H]3[C@@H]2C[C@H](C)C(=O)O2)[C@@H]2[C@H]1OC(=O)[C@H]2C` [TUBEROSTEMONINE], the IC50 in experiment [1] was above 50 µM. The result in the experiment listed under Homo sapiens was inactive. Turning to `COc1ccccc1CCc1cc(O)c(C)c(O)c1` [STILBOSTEMIN D], the IC50 in experiment [1] was above 50 µM. In addition, the inhibition at 50 µM in experiment [2] was below 10%. The matching figures for `COc1cc(O)c(C)c(CCc2cccc(O)c2OC)c1` [STILBOSTEMIN F]: above 50 µM and below 10%.

`COc1c(O)ccc2c1CCc1cc(O)c(C)c(OC)c1-2` [STEMANTHRENE A]: the IC50 in experiment [1] came to 8.5 µM. The same measure, in the same setting: the figure for `COc1cc(CCc2cccc(O)c2OC)cc(O)c1C` [STILBOSTEMIN G] is 25.8 µM.

Take `COc1cc(-c2cc3c(O)c(C)ccc3o2)c(C)c(O)c1C` [STEMOFURAN G]: the IC50 in experiment [1] was 3.7 µM. Same read-out and setting: the figure for `Oc1cc(O)cc(/C=C/c2ccccc2)c1` [PINOSYLVIN] is 22.7 µM.

Broadly, the IC50 is the concentration that gives 50% inhibition. Broadly, the inhibition is how much of the control response was suppressed.
